Records with an inconclusive call do not appear.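 The calls were made as follows, unless noted: active = viability increase at or above a cutoff of the median across tested compounds plus 3 SD (cut at about 8.5% in these data, passing the limit was not always enough); inconclusive = some gains above the cutoff, reason not given; inactive = the rest.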
Legend:
[1] = OD615 S. cerevisiae growth inhibition, permissive medium, pilot counter-assay, permissive growth control for S. cerevisiae lifespan shortening project (AID 705;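 active = growth inhibition above 25% in both replicates, a cutoff set 3 SD above the mean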); details: OD615, 24 h, at 10 µM, active compounds read high
How it was run: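 System: Engineered DeaD yeast | Buffer or medium: SC raffinose/galactose permissive medium | Doses: 10 µM single dose, 0.25% DMSO | Times: 24 h exposure, 30 °C | Measured by: OD615 turbidity read | Read-out: Yeast growth inhibition indicated by reduced 24 h OD615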

[2] = Restrictive medium S. cerevisiae growth inhibition, OD615, pilot screen of yeast lifespan reduction project, restrictive growth control (AID 706;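 active = growth inhibition above a set limit, 3 SD over mean compound inhibition, in both replicates, cut at about 43% in these data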;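 also: modified DeaD lifespan yeast strain shifted to restrictive glucose medium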); details: OD615, 48 h, at 10 µM, active compounds read high
How it was run: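 Assay system: engineered S. cerevisiae DeaD strain; Buffer or medium: CSMM-D glucose medium; Dosing: 10 µM compound, 0.25% DMSO; Times: cell pre-growth 4 h, compound exposure 48 h, 30 °C; Detection: absorbance (optical density) measured at 615 nm.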

[3] = viability gain of MRP-1-high H69AR cells under doxorubicin, pilot screen, MRP-1 activator project, CellTiter-Glo, duplicate (AID 807); details: H69AR viability with doxorubicin, CellTiter-Glo luminescence; at 10 µM; active compounds read high;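 also: compound pretreatment 18-22 h then 72 h combined with doxorubicin; 0% = doxorubicin alone and 100% = vehicle without doxorubicin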
[4] = growth suppression of beta-catenin knockout HCT116, pilot screen, human colon tumor cells (AID 823;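 active = cell viability at or below a set limit in both duplicate runs, the limit being the all-compound median minus 4 SD, cut at about 23% in these data, passing the limit was not always enough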;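 also: 0% = wells killed by 20 µM Hyamine and 100% = untreated DMSO cell wells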); details: CellTiter-Glo, 60 h, at 10 µM, active compounds read low
[5] = growth suppression of PTEN-deleted HCT116, pilot screen, cell-based, HCT116 clonal line, CellTiter-Glo (AID 824;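 active = viability at or below 27.92% in each of two runs, the all-compound median minus 4 SD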;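 also: 0% = 20 µM Hyamine control and 100% = vehicle cell control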); details: 60 h, at 10 µM, active compounds read low
[6] = inhibitors of the yeast RAM network, pilot screen, dse1pr::URA3 reporter, 5-FOA selection (AID 869;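 active = inhibition over a set limit, the all-compound mean plus 3 SD, in both replicate runs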;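 also: 0% = DMSO wells with no growth and 100% = 10 µM 1-NA-PP1 with full growth; RAM network block rescues cells from 5-FOA so hits raise OD615 growth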); details: S. cerevisiae dse1pr::URA3 5-FOA growth, OD615, 2 d; at 10 µM; active compounds read high; strain carries analog-sensitive mutant Cbk1 kinase
[7] = RAM signaling pathway blockade in yeast – S. cerevisiae, Pdr1DBD-CYC8 efflux-inhibited sensitized strain, primary screen (AID 1298;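 active = RAM network inhibition above 8.4% in each of two replicates, 3 SD over the compound average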;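 also: 0% = DMSO untreated cells without growth and 100% = 10 µM 1-NA-PP1 full growth; higher means more yeast growth rescued from 5-FOA killing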); details: S. cerevisiae cbk1-as DSE1-URA3 strain, 5-FOA growth OD615, 2 d; at 50 µM; active compounds read high

CCOC(=O)c1c(C2CCN(C(=O)OCC)CC2)nc2ccccn12
inactive: growth inhibition [1] -9.71% | growth inhibition [2] -12.6% | viability increase [3] -1.79% | viability [4] 95.4% | viability [5] 88.7% | inhibition [6] 2.99% | RAM network inhibition [7] 2.43%

CCCSc1nnc(Cn2c(=O)sc3ccccc32)n1-c1ccccc1
inactive: growth inhibition [1] -9.77% | growth inhibition [2] 3.11% | viability increase [3] 1.4% | viability [4] 92.6% | viability [5] 81.3% | inhibition [6] 3.3% | RAM network inhibition [7] 11%

COc1ccc(-c2cn3c(C)c(C(=O)NC(C)(C)C)sc3n2)cc1
inactive: growth inhibition [1] -8.09% | growth inhibition [2] -9.73% | viability increase [3] -5.94% | viability [4] 81.5% | viability [5] 85.7% | inhibition [6] 0.645% | RAM network inhibition [7] 1.82%

O=C(CCNS(=O)(=O)c1cccc2nsnc12)NCCC1=CCCCC1
inactive: growth inhibition [1] -8.97% | growth inhibition [2] -9.04% | viability increase [3] -2.88% | viability [4] 90.6% | viability [5] 94.8% | inhibition [6] 2.49% | RAM network inhibition [7] 6.94%

CCN(CCCNC(=O)CN1C(=O)COc2ccccc21)c1ccccc1
inactive: growth inhibition [1] 0.42% | growth inhibition [2] -11.2% | viability increase [3] 1.23% | viability [4] 95.9% | viability [5] 88.3% | inhibition [6] 1.61% | RAM network inhibition [7] 3.49%

Cc1nnc(NC(=O)CSc2cn(Cc3ccccc3)c3ccccc23)s1
inactive: growth inhibition [1] -8.99% | growth inhibition [2] -0.275% | viability increase [3] -2.83% | viability [4] 82.2% | viability [5] 81.2% | inhibition [6] 2.86% | RAM network inhibition [7] 2.77%

CCOc1ccc(N2CC(C(=O)NCCC3=CCCCC3)CC2=O)cc1 (stereo not drawn)
inactive: growth inhibition [1] -1.23% | growth inhibition [2] -18.5% | viability increase [3] 0.15% | viability [4] 99.6% | viability [5] 93.8% | inhibition [6] 0.36% | RAM network inhibition [7] 3.96%

Cc1ccc(-c2nc(NC(=O)CSc3nnc4scc(-c5ccccc5)n34)ns2)cc1
inactive: growth inhibition [1] 0.135% | growth inhibition [2] 0.99% | viability increase [3] 1.17% | viability [4] 74% | viability [5] 66.8% | inhibition [6] 2.42% | RAM network inhibition [7] 5.6%

Cc1cccc(OCC(=O)NCc2ccncc2)c1C
inactive: growth inhibition [1] -7.54% | growth inhibition [2] -7.64% | viability increase [3] -1.63% | viability [4] 99.4% | viability [5] 104% | inhibition [6] 0.525% | RAM network inhibition [7] 4.22%

COc1ccccc1NC(=O)Nc1ccc(Br)cn1
inactive: growth inhibition [1] -10.3% | growth inhibition [2] -15.5% | viability increase [3] -2.09% | viability [4] 92.6% | viability [5] 87.7% | inhibition [6] 2.98% | RAM network inhibition [7] 8.69%

COc1ccc(NC(=O)Nc2nnc(N3CCC(C)CC3)s2)cc1OC
inactive: growth inhibition [1] -8.13% | growth inhibition [2] -23% | viability increase [3] -4.49% | viability [4] 107% | viability [5] 98.1% | inhibition [6] 1.59% | RAM network inhibition [7] 1.42%

COc1ccc(N2Cc3cccc(C(=O)NC(C)CCc4ccco4)c3C2=O)cc1 (stereo not drawn)
inactive: growth inhibition [1] -3.44% | growth inhibition [2] -3.73% | viability increase [3] 3.67% | viability [4] 95.3% | viability [5] 95.3% | inhibition [6] 1.92% | RAM network inhibition [7] 7.29%

CCc1ccccc1NC(=O)c1cc2sccc2n1C
inactive: growth inhibition [1] -8.19% | growth inhibition [2] 0.86% | viability increase [3] 1.11% | viability [4] 90.4% | viability [5] 80.3% | inhibition [6] 0.28% | RAM network inhibition [7] 4.98%

NC(=O)C1CCN(C(=O)CN(c2cccc(C(F)(F)F)c2)S(=O)(=O)c2ccccc2)CC1
inactive: growth inhibition [1] -10.2% | growth inhibition [2] -14.5% | viability increase [3] -1.48% | viability [4] 99.7% | viability [5] 94.7% | inhibition [6] 2.27% | RAM network inhibition [7] 4.31%

O=c1c2ccccc2nc(SCc2nnc(-c3ccccc3)o2)n1-c1ccccc1
inactive: growth inhibition [1] -13.1% | growth inhibition [2] -8.7% | viability increase [3] -3.18% | viability [4] 75.4% | viability [5] 84.6% | inhibition [6] 1.96% | RAM network inhibition [7] 5.69%

O=C(Cn1ncc2c1-c1ccccc1OC2)N1CCN(Cc2ccc3c(c2)OCO3)CC1
inactive: growth inhibition [1] -1.44% | growth inhibition [2] 10.4% | viability increase [3] -3.39% | viability [4] 84.7% | viability [5] 90.2% | inhibition [6] 1.9% | RAM network inhibition [7] 2.06%

CCCN1CCN(C(=O)Cn2ncc3ccccc32)CC1
inactive: growth inhibition [1] -12.4% | growth inhibition [2] -16.9% | viability increase [3] -2.31% | viability [4] 100% | viability [5] 98.2% | inhibition [6] 1.26% | RAM network inhibition [7] 3.84%

CCCOC(=O)c1ccc(-n2nnnc2SCC(=O)N2CCCCC2)cc1
inactive: growth inhibition [1] -11.6% | growth inhibition [2] -5.64% | viability increase [3] -0.35% | viability [4] 80.3% | viability [5] 86% | inhibition [6] 0.595% | RAM network inhibition [7] 0.04%

Cc1ccsc1-c1nc(CSCC(=O)N2CCN(c3ccccc3)CC2)c(C)o1
inactive: growth inhibition [1] -4.56% | growth inhibition [2] 26.6% | viability increase [3] -3.18% | viability [4] 61.6% | viability [5] 65.6% | inhibition [6] 0.75% | RAM network inhibition [7] 7.89%

CCCC1(C(=O)O)NC(c2ccccc2O)C2C(=O)N(c3cccc(Cl)c3)C(=O)C21 (stereo not drawn)
inactive: growth inhibition [1] 6.45% | growth inhibition [2] 7.74% | viability increase [3] 0.1% | viability [4] 107% | viability [5] 94.5% | inhibition [6] 0.955% | RAM network inhibition [7] 0.05%

CC1CCN(c2nc3c(c(=O)n(C)c(=O)n3C)n2CCSc2ncccn2)CC1
inactive: growth inhibition [1] -3.47% | growth inhibition [2] -3.19% | viability increase [3] -0.04% | viability [4] 99.1% | viability [5] 96.3% | inhibition [6] 1.61% | RAM network inhibition [7] 2.44%

Cc1oc(C(C)(C)C)cc1C(=O)Nc1ccc(C(=O)O)cc1
inactive: growth inhibition [1] 6.25% | growth inhibition [2] -11.5% | viability increase [3] 2.02% | viability [4] 103% | viability [5] 91% | inhibition [6] 0.6% | RAM network inhibition [7] -1.87%

CCOC(=O)N1CCN(C(=O)CN(c2cc(C(F)(F)F)ccc2Cl)S(C)(=O)=O)CC1
inactive: growth inhibition [1] 0.24% | growth inhibition [2] 9.28% | viability increase [3] -1.79% | viability [4] 103% | viability [5] 99% | inhibition [6] -0.91% | RAM network inhibition [7] -0.25%

O=C(NCCN1CCOCC1)NC1(C(F)(F)F)Oc2ccccc2O1
inactive: growth inhibition [1] -11% | growth inhibition [2] 4.58% | viability increase [3] -4.99% | viability [4] 76.3% | viability [5] 84.5% | inhibition [6] 0.645% | RAM network inhibition [7] 0.82%
